Screening data deposited in PubChem by several laboratories.
APJ antag: antagonists of human apelin receptor APJ, primary screen, CHO-K1 cells, beta-arrestin complementation, luminescence; 0.32% of 330,000 active; inhibition, % at 20 µM; P35414; AID 2521, 2010;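 active = inhibition above about 40% at 20 µM, limit read from the data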;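 also: cells challenged with 10 nM apelin-13 agonist together with compound; plate controls were apelin-13 plus DMSO wells for no effect and DMSO wells lacking apelin-13 for full effect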
NTR1 agonist: agonists of human NTR1, primary screen, imaging, U2OS cells, beta-arrestin-GFP, high content; Neurotensin receptor type 1 (Homo sapiens), P30989; NTR1-U2OS beta-arrestin-GFP spot imaging, agonist mode; activation, % at 20 µM; 0.17% of 330,000 active;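 active = activation at or above 40% of the spot to cytoplasm intensity ratio, with at least 20 cells analyzed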;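 also: 0% = DMSO without peptide and 100% = 100 nM NTR1 peptide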
APJ ag: agonists of human apelin receptor APJ, primary screen, CHO-K1 cells, PathHunter beta-arrestin, luminescence; P35414; 0% DMSO wells, 100% apelin; activation, % at 20 µM; 0.11% of 330,000 active;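 active = activation more than six SD over the plate average, tested at 20 µM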;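 also: 0% = DMSO alone and 100% = apelin-13 at 10 nM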
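Assay system: CHO-K1 cells stably expressing ProLink-tagged human APJ and arrestin–beta-gal acceptor. Compound dosing: 20 µM single point, 1% DMSO. Times: 16-18 h seeding, 90 min dark compound exposure, 60 min detection. Detection: beta-gal luminescence. Evaluation: APJ–arrestin association signal. Controls: negative DMSO alone, positive Apelin-13 at 10 nM.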
CCR6 antag: CCR6 receptor antagonists, primary screen, cell-based, CHO-K1, luminescence, beta-arrestin, uHTS; C-C chemokine receptor type 6 (Homo sapiens), P51684; CHO-K1 CCR6 PathHunter beta-arrestin, CCL20-stimulated; inhibition, % at 20 µM; 0.49% of 340,000 active; AID 493098, 2011;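 active = compounds whose inhibition of the agonist-driven luminescence signal at 20 µM reaches about 50%, limit read from the data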;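 also: cells stimulated with CCL20 at 14 nM final; plate controls were DMSO with CCL20 for no effect and DMSO without agonist for full effect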
CXCR6 inh: CXCR6 receptor inhibitors, primary screen, cell-based, beta-arrestin, luminescence, CHO-K1 PathHunter, 1536-well; inhibition, % at 20 µM; 0.36% of 360,000 active; AID 602244, 2012; in the data active = inhibition above about 34%, passing the limit was not always enough;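 also: antagonist mode with CXCL16 agonist at 10 nM final; 0% = 10 nM CXCL16 with DMSO and 100% = unstimulated wells without agonist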
HTR2A ag: mouse Htr2a agonists via beta-arrestin recruitment, primary screen, cell-based, luminescence | 0.66% of 360,000 active | AID 624169, 2012 | CHO-K1 mHTR2A beta-arrestin complementation; percent of 30 µM serotonin response | activation, % at 7.6 µM | 5-hydroxytryptamine receptor 2A (Mus musculus), P35363;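 active = activation above a run cutoff, the mean activation of all tested compounds plus 3 SD, cut at about 14% in these data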;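 also: 0% = plate median of compound wells and 100% = 30 µM serotonin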
MOR ag counter: OPRM1 agonists via beta-arrestin recruitment, confirmation, counter-screen for mouse HTR2A agonist project, cell-based, luminescence, single concentration; 5.3% of 2,300 active; shares compounds with HTR2A ag; U2OS OPRM1 beta-arrestin PathHunter; DMSO 0%, DAMGO 9.3 µM 100%; activation, % at 9.3 µM;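 active = mean activation above the mean of DMSO-only wells plus 3 SD, cut at about 0.5% in these data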
Target sequence (P35372 whole entry, looked up): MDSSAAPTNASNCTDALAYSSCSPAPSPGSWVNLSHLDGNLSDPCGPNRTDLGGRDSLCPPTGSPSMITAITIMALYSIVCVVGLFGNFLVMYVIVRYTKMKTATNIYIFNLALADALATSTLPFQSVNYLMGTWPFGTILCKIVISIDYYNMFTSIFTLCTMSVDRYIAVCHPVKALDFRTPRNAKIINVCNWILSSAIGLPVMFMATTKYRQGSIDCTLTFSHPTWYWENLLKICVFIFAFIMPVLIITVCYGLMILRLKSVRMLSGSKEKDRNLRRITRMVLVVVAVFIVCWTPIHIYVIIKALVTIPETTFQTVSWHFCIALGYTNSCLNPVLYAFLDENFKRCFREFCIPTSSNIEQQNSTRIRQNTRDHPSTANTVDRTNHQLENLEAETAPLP
m5-HT2A ag conf: mouse HTR2A agonists, beta-arrestin recruitment, confirmation, cell-based, luminescence, CHO-K1 PathHunter, triplicate; shares compounds with HTR2A ag; DMSO 0%, 30 µM serotonin 100%; activation, % at 7.6 µM; 19% of 2,300 active;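 active = mean activation across triplicates above the hit threshold derived in the original primary screen, cut at about 15% in these data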
An asterisk follows results filed as active; nt = no result given. This is a sample that favours compounds with a hit; in the whole collection about 1.5% have one here.

SMILES | APJ antag | NTR1 agonist | APJ ag | CCR6 antag | CXCR6 inh | HTR2A ag | MOR ag counter | m5-HT2A ag conf
Cc1ccccc1C(=O)NC(=S)Nc1ccc(S(=O)(=O)N2CCOCC2)cc1 | 10 | 2 | -4 | 35 | 32 | 0 | nt | nt
Clc1ccc(/C=N/NC2=Nc3cccc4cccc2c34)cc1 | 0 | 9 | -1 | 11 | 2 | 15* | 0 | 2
COc1ccc(NC(=O)C2CC(=O)N(c3ccccc3C)C2)c(OC)c1 (centres undefined) | 8 | 0 | 0 | 7 | 1 | 15* | -1 | -3
COc1cc(CCCN2C(N)=NC[C@@H]2Cc2ccccc2)cc(OC)c1OC | -9 | -2 | -7 | 5 | 0 | 16* | -1 | -6
COc1ccc2[nH]c3c(N4CCN(Cc5ccc6c(c5)OCO6)CC4)ncnc3c2c1 | -3 | 11 | 2 | -11 | 3 | -7 | nt | nt
COc1cc(C#N)ccc1OC(=O)c1cccc(S(=O)(=O)N2CCN(C)CC2)c1 | 11 | 1 | 0 | 7 | 6 | 18* | -1 | -6
CS(=O)(=O)CCC(C(=O)OCc1ccc(Cl)cc1)N1C(=O)c2ccccc2C1=O (centres undefined) | 0 | -2 | 0 | 4 | 2 | 17* | 0 | -3
OCC[C@@H]1C[C@@H](O)[C@H](O)[C@@]2(CCc3ccccc3CO2)O1 | 4 | 3 | -4 | -7 | 0 | 5 | nt | nt
COc1ccc([C@H]2CC(=O)C=C(c3cccc(CO)c3)C2)cc1 | 1 | 0 | -2 | 2 | -10 | 15* | -1 | -4
Cc1cnc(NC(=O)C2(c3ccccc3)CC2)s1 | nt | nt | nt | 15 | -10 | 21* | 0 | -5
CCCNC(=O)c1cc(C2CCCCN2C(=O)c2cc(OC)c(C)c(OC)c2)on1 (centres undefined) | nt | nt | nt | nt | 1 | 16* | -1 | -4
COc1ccc(CC2(CO)CCN(Cc3ccc4nsnc4c3)CC2)cc1 | 3 | -1 | -4 | 17 | 4 | -4 | nt | nt
c1ccc(Nc2nc(-c3ccccn3)cs2)cc1 | -6 | 1 | -4 | 11 | -2 | -1 | nt | nt
CCn1c(=S)[nH]c2c(=O)n(C)c(=O)n(C)c21 | nt | nt | nt | 15 | -5 | 17* | 0 | 3
COc1ccc(CCNC(=O)C(=O)NCC2CCCN2S(=O)(=O)c2ccccc2)cc1 (centres undefined) | -36 | 2 | 3 | 2 | -1 | 16* | 0 | 0
COc1ccccc1CCNC(=O)c1cccc(S(=O)(=O)NCc2ccccc2)c1 | -5 | 2 | -8 | 23 | -3 | -7 | nt | nt
CCOC(=O)CNC(=S)N(CCCN1CCCC1)Cc1cccs1 | 14 | -1 | -9 | 23 | 2 | 29* | -1 | 10
COc1cc(OC)cc(C(=O)N(Cc2ccco2)c2c(N)n(Cc3ccccc3)c(=O)[nH]c2=O)c1 | nt | nt | nt | 8 | 3 | -3 | nt | nt
O=C(Cc1ccc(Cl)cc1)NCCS(=O)(=O)N1CCN(c2ccccc2F)CC1 | -51 | 1 | -1 | 16 | -1 | 2 | nt | nt
BrC(=C\c1ccccc1)/C=N/N1CCN(Cc2ccccc2)CC1 | -1 | 2 | 0 | -7 | -1 | 20* | -1 | -3
Cc1ccccc1C(=O)Nc1ccnn1C1CCN(C(=O)c2ccoc2)CC1 | 2 | 2 | -2 | 1 | 4 | -1 | nt | nt
CC(=O)C1C=CC(C)(C(=O)O)C2C=C(C)C(=O)C(C)(O)C12 (centres undefined) | nt | nt | nt | 10 | -16 | 0 | nt | nt
COC(=O)C(CCSC)NC(=O)Cn1ncc2c(=O)oc3ccccc3c21 (centres undefined) | 4 | 0 | 6 | 1 | 4 | 23* | -1 | 0
Cc1ccc(S(=O)(=O)NCC(=O)N2CCCCC2)cc1 | 11 | 2 | -4 | 6 | -2 | 14* | -1 | -3
COc1cccc2sc(Nc3nnc(-c4ccc(F)cc4)o3)nc12 | 1 | 0 | -3 | -5 | -7 | -1 | nt | nt
SMILES | APJ antag | NTR1 agonist | APJ ag | CCR6 antag | CXCR6 inh | HTR2A ag | MOR ag counter | m5-HT2A ag conf
CSc1nc(C)c(C(=O)Nc2ccccc2)c(-c2ccco2)c1C#N | -7 | 4 | -3 | 16 | -5 | 16* | 0 | -3
CCCCCc1c2c(cc(O)c1C(=O)O)OC(=O)c1c(cc(OC)cc1C(=O)CCCC)O2 | -28 | 38 | -3 | 6 | -5 | 10 | nt | nt
c1ccc2cc(CN3CCOCC3)ccc2c1 | 6 | -1 | -6 | 15 | -2 | 20* | -1 | -4
CN(C(=O)CSc1nnc(C2CC2)n1-c1ccccc1)C1CCS(=O)(=O)C1 (centres undefined) | 10 | 1 | -3 | 8 | 6 | 2 | nt | nt
CCC(C)n1c(SCC(=O)NCc2ccco2)nnc1-c1cccc(S(=O)(=O)N2CCOCC2)c1 (centres undefined) | -6 | 0 | -1 | 6 | 6 | 15* | -1 | -1
CC[C@@]12C(=O)N(c3cccc(F)c3)C(=O)N1[C@H](c1ccc(Cl)cc1)[C@@H]1C(=O)N(C3CCCCC3)C(=O)[C@@H]12 | -5 | 4 | 26 | -31 | -12 | 6 | nt | nt
COc1ccccc1-n1cc2c([N+](=O)[O-])cc([N+](=O)[O-])cc2n1 | -44 | 5 | -2 | 33 | 17 | -4 | nt | nt
Cc1ccc(OCCNC(=O)[C@H]2O[C@@H](n3ccc(=O)[nH]c3=O)[C@H](O)[C@@H]2O)cc1C | nt | nt | nt | nt | 3 | 43* | 0 | -4
Cc1ccc(-c2csc(NC(=O)CSc3ncn(-c4ccccc4)n3)n2)cc1 | 3 | 5 | -2 | -4 | -3 | 0 | nt | nt
O=C(Nc1n[nH]c(=S)s1)c1ccc2ccccc2c1 | -12 | 1 | 3 | -2 | -12 | 18* | 0 | 2
Cc1ccc(N(C)S(=O)(=O)c2cccc(C(=O)N3CCN(Cc4ccccc4)CC3)c2)cc1 | 3 | 4 | -1 | 14 | -7 | -5 | nt | nt
